# Reference: ChEMBL document CHEMBL1140198, “Studies on novel 4beta-[(4-substituted)-1,2,3-triazol-1-yl] podophyllotoxins as potential anticancer agents” (Eur J Med Chem, 2008)
# What was measured:
# Assay type in all cases: functional, cell-based
# PC-3 = assay: Cytotoxicity against human PC-3 cells by sulforhodamine B assay
# How it was run: (§1)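 Log-phase cells seeded at 10⁴ cells/well and allowed to attach for 24 h at 37 °C, 5% CO₂. Then exposed to test samples over a 1:10 serial dilution series for 48 h under the same conditions, four replicate wells per condition. Fixed with 50% chilled TCA for 1 h at 4 °C, stained with sulforhodamine B, and the bound dye dissolved in Tris buffer.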
# HCT-15 = assay: Cytotoxicity against human HCT-15 cells by sulforhodamine B assay; how it was run: as §1
# DU-145 = assay: Cytotoxicity against human DU145 cells by sulforhodamine B assay; how it was run: as §1
# HEp-2 = assay: Cytotoxicity against human HEP2 cells by sulforhodamine B assay; how it was run: as §1
# SF-295 = assay: Cytotoxicity against human SF295 cells by sulforhodamine B assay; how it was run: as §1
# A549 = assay: Cytotoxicity against human A549 cells by sulforhodamine B assay; how it was run: as §1
# [1] = Cytotoxicity against human 502713 cells by sulforhodamine B assay; how it was run: as §1
Structure (SMILES),IC50 (PC-3),IC50 (HCT-15),IC50 (DU-145),IC50 (HEp-2),IC50 (SF-295),IC50 (A549),IC50 [1]
COc1cc([C@@H]2c3cc4c(cc3[C@@H](n3cc(CNc5cccc(Cl)c5)nn3)[C@H]3COC(=O)[C@H]23)OCO4)cc(OC)c1OC,1180 nM,340 nM,930 nM,1370 nM,840 nM,4990 nM,710 nM
COc1cc([C@@H]2c3cc4c(cc3[C@@H](n3cc(CNc5ccccc5C)nn3)[C@H]3COC(=O)[C@H]23)OCO4)cc(OC)c1O,1530 nM,140 nM,1190 nM,1500 nM,960 nM,5170 nM,620 nM
COc1cc([C@@H]2c3cc4c(cc3[C@@H](n3cc(CNc5ccccc5)nn3)[C@H]3COC(=O)[C@H]23)OCO4)cc(OC)c1O,1030 nM,400 nM,1090 nM,2960 nM,700 nM,7460 nM,680 nM
COc1cc([C@@H]2c3cc4c(cc3[C@@H](n3cc(CNc5cccc([N+](=O)[O-])c5)nn3)[C@H]3COC(=O)[C@H]23)OCO4)cc(OC)c1OC,740 nM,40 nM,650 nM,3650 nM,680 nM,5780 nM,560 nM
COc1cc([C@@H]2c3cc4c(cc3[C@@H](n3cc(CNc5ccccc5)nn3)[C@H]3COC(=O)[C@H]23)OCO4)cc(OC)c1OC,880 nM,140 nM,1120 nM,4640 nM,780 nM,6100 nM,610 nM
COc1cc([C@@H]2c3cc4c(cc3[C@@H](n3cc(CNc5ccccc5C)nn3)[C@H]3COC(=O)[C@H]23)OCO4)cc(OC)c1OC,1090 nM,360 nM,1060 nM,9140 nM,1940 nM,7880 nM,780 nM
COc1cc([C@@H]2c3cc4c(cc3[C@@H](n3cc(CNc5cccc([N+](=O)[O-])c5)nn3)[C@H]3COC(=O)[C@H]23)OCO4)cc(OC)c1O,6630 nM,1550 nM,4370 nM,4100 nM,4200 nM,7430 nM,1190 nM
COc1cc([C@@H]2c3cc4c(cc3[C@@H](n3cc(CNc5cccc(Cl)c5)nn3)[C@H]3COC(=O)[C@H]23)OCO4)cc(OC)c1O,1370 nM,4220 nM,4160 nM,1220 nM,3110 nM,8630 nM,980 nM
COc1cc([C@@H]2c3cc4c(cc3[C@@H](n3cc(CNc5ccccc5Cl)nn3)[C@H]3COC(=O)[C@H]23)OCO4)cc(OC)c1OC,3450 nM,1430 nM,3570 nM,1260 nM,1000 nM,9240 nM,1880 nM
COc1cc([C@@H]2c3cc4c(cc3[C@@H](O[C@@H]3O[C@@H]5CO[C@@H](C)O[C@H]5[C@H](O)[C@H]3O)[C@H]3COC(=O)[C@H]23)OCO4)cc(OC)c1O [ETOPOSIDE],17400 nM,1480 nM,3850 nM,2150 nM,13300 nM,5620 nM,2420 nM
COc1cc([C@@H]2c3cc4c(cc3[C@H](O)[C@H]3COC(=O)[C@H]23)OCO4)cc(OC)c1OC [PODOFILOX],18900 nM,1000 nM,2970 nM,1420 nM,5690 nM,7630 nM,3880 nM
